Source: PubChem (The Scripps Research Institute Molecular Screening Center)
An excerpt weighted towards active compounds, which were near 2.5% of everything screened.
TCR CD3 inh – human TCR-CD3 binding inhibition; hit rate 0.37% among 360,000; inhibition, % at 9.4 µM; TAMRA-labeled TCR probe fluorescence, biochemical; AID 651800; in the data active = inhibition above about 19%;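 also: recombinant mutant TCR 2C K166C tagged with TAMRA read by polarization; 0% = receptor in buffer alone and 100% = receptor with positive control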
SIAE primary – inhibitors of human sialic acid acetylesterase SIAE | inhibition, % at 9.66 µM | Q9HAT2 | SIAE FP-Rh probe binding, fluorescence polarization | hit rate 0.69% among 370,000 | AID 1053197;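 active = inhibition above a cutoff: mean of compounds within the control limits plus 3 SD of those, cut at about 17% in these data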;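 also: 0% = plate median of compound wells and 100% = probe without SIAE protein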
HTRA1 inh – HTRA1 (human) protease inhibition | Q92743 | recombinant HTRA1, FP-rhodamine activity-based probe, fluorescence polarization | inhibition, % at 5.96 µM | hit rate 0.5% among 340,000; in the data active = inhibition above about 36%;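 also: 0% = enzyme with DMSO and 100% = wells lacking enzyme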
Target sequence (Q92743 whole entry, looked up): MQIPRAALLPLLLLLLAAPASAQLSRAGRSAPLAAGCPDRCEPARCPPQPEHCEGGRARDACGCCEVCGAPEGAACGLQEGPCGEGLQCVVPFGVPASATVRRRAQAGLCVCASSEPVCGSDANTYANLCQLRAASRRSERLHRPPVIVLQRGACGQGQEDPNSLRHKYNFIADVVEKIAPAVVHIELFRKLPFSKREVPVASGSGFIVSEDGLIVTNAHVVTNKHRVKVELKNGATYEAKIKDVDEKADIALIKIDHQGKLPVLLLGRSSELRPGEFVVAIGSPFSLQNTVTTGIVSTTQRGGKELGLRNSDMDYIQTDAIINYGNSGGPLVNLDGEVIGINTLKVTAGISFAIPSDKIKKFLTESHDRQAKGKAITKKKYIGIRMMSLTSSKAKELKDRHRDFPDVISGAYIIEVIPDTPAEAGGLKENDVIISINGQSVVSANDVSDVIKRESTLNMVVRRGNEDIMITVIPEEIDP
ABHD4 inh – ABHD4 (mouse) inhibition, primary FP screen; purified mABHD4, FP-Rh probe fluorescence polarization; Q8VD66; inhibition, % at 8.92 µM; hit rate 0.54% among 370,000;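 active = inhibition exceeding the mean over every tested compound plus 3 SD, cut at about 30% in these data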;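 also: 0% = plate median of compound wells and 100% = S159A mutant with DMSO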
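Test system: mouse ABHD4 enzyme, wild type. Reagent: FP-Rh fluorescent activity-based probe, added after compound pre-incubation. Timing: pre-incubation 45 min, probe exposure 60 min, at 25 °C. Technique: FP readout, ex 525 nm / em 598 nm. Benchmarks: high control S159A mutant with DMSO, low control median of compound wells.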
PRMT1 inh – PRMT1 (human) inhibition, primary screen. recombinant PRMT1, activity-based probe fluorescence polarization. inhibition, % at 2.79 µM. hit rate 1.3% among 370,000;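 active = inhibition above about 21% made by adding two undisclosed values, limit read from the data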
PRMT1 confirm – confirmation of human PRMT1 inhibitors; shares compounds with PRMT1 inh; recombinant His-PRMT1, activity-based probe fluorescence polarization; inhibition, % at 2.79 µM; hit rate 42% among 3,300; AID 687036;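 active = mean inhibition across replicates above the hit cutoff derived for the earlier primary screen, cut at about 22% in these data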
An asterisk follows results filed as active; · = no result shown.

SMILES	TCR CD3 inh	SIAE primary	HTRA1 inh	ABHD4 inh	PRMT1 inh	PRMT1 confirm
CC(C)(C)n1cc(S(=O)(=O)c2ccccc2)[nH]c1=O	2	-8	6	-7	-5	·
COC(=O)CSc1nc2nc(-c3cccs3)cc(C(F)(F)F)c2c(=O)[nH]1	6	-2	6	2	2	·
C[n+]1c(-c2ccccc2)sc([S-])c1-c1ccccc1	-10	-2	·	-4	51*	20
O=C(CN1CCN(c2ccc(O)cc2)CC1)NC(c1ccccc1)c1ccccc1	-6	4	9	17	25*	8
COc1ccc(/C=N/NC(=O)c2ccccc2O)cc1Cn1cc([N+](=O)[O-])cn1	2	-3	-3	3	4	·
Nc1ccc(N=Nc2ccccc2)c(N)n1	-3	9	15	16	3	·
CC(C)NC(=O)c1sc2nc3c(c(-c4cccs4)c2c1N)CN(C)CC3	10	-2	9	7	39*	8
S=c1nc(C23CC4CC(CC(C4)C2)C3)[nH][nH]1	-3	-1	0	1	34*	9
CCOc1ccc(-c2nc(CN3CCCCC3CCn3cccn3)c(C)o2)cc1 (stereo not given)	-7	-1	3	7	1	·
O=C(CSC1CC(=O)N(CCc2ccccc2)C1=O)Nc1cccc(Cl)c1 (stereo not given)	10	8	-12	-27	54*	54*
O=C1C(=C2CCCCC2)SC(=S)N1Cc1ccco1	5	7	5	10	44*	39*
CSc1nnc(N2C(=O)C(O)=C(C(=O)c3ccco3)C2c2ccc(F)cc2)s1 (stereo not given)	-22	-3	-1	-6	43*	11
O=C(NN=C1CCCC1)c1ccc(Cl)cc1	3	0	5	-5	-1	·
CCc1cccc(CC)c1N(COC)C(=O)Cn1cnc2ccccc21	1	1	·	-2	-5	·
CC(C)(C)c1ccc(/C=N/Nc2ccc(C(=O)O)cc2)cc1	2	3	-9	3	6	·
CC1(C)CC(=O)C2=C(C1)Nc1ccccc1NC2	-12	-7	-7	-1	25*	0
CCOC(=O)c1c(NC(=S)Nc2ccccc2)sc2c1CC(C)(C)SC2	-5	-20	-81	-10	1	·
O=C1/C(=C\c2ccco2)NC(=S)N1c1ccccc1	2	11	31	15	45*	51*
Nc1c(C(=O)Nc2ccccc2F)sc2nc(-c3ccco3)ccc12	8	4	17	11	47*	42*
CC(=O)NCCN=C(C)c1sc2ccccc2c1O	-1	3	4	2	25*	21*
Cc1ccc(NC(=S)NC(=O)/C=C/c2ccco2)c(O)c1	7	8	10	23	28*	18
CCOc1ccc(C(=O)NC(=S)Nc2ccccc2N2CCOCC2)cc1Br	-6	-10	-3	-8	4	·
NC(=S)n1[nH]c(-c2ccc([N+](=O)[O-])cc2)c(N=Nc2ccccc2[N+](=O)[O-])c1=O	0	3	0	16	-4	·
CCOC(=O)c1ccc(-n2c(CCC(=O)O)ccc2-c2cccs2)cc1	1	4	-11	2	47*	6
CSc1nnc(N2C(=O)C(O)=C(C(=O)c3ccco3)C2c2cccc(Cl)c2)s1 (stereo not given)	-3	-12	-18	-20	30*	18
SMILES	TCR CD3 inh	SIAE primary	HTRA1 inh	ABHD4 inh	PRMT1 inh	PRMT1 confirm
O=c1oc2c3c4c(cc2c(C(F)(F)F)c1CCN1CCOCC1)CCCN4CCC3	0	-7	5	-5	53*	24*
Cc1cccc(C)c1NC(=O)COC(=O)CCc1c[nH]c2ccccc12	16	6	1	10	30*	-1
CCN(c1ccccc1)S(=O)(=O)c1ccc(OC)c(NC(=O)CCc2nc3ccccc3c(=O)[nH]2)c1	0	-8	-27	-3	7	·
O=c1c2ccccc2sn1-c1cccc(Cl)c1	2	-7	0	4	82*	84*
O=C(/C=C/c1ccccc1)CCN1CCCCC1	-1	-3	6	7	25*	50*
CCN1C(=O)[C@H]2[C@@H](c3ccc(Cl)cc3)N3C(=O)CN(CC4CC4)C(=O)[C@@]3(C)[C@H]2C1=O	1	3	-3	3	-1	·
N#Cc1cccc(N=c2ssnc2Cl)c1	-9	8	·	-3	100*	92*
COc1ccc(OS(=O)(=O)c2c(C)noc2C)cc1	-3	-3	7	0	6	·
COc1ccccc1/C=C1\SC(=S)N(NS(=O)(=O)c2ccc(C)cc2)C1=O	3	-11	-25	1	3	·
Cc1ccc(-c2ccc(CCC(=O)O)o2)cc1	-4	3	-1	8	40*	40*
Cc1cccc(-c2oc3ccccc3c2C#CCCO)c1	-1	-8	-54	-22	2	·
COc1ccc(OC)c(CN2C(=O)CSCC2(C)C(=O)NCc2ccccc2)c1 (stereo not given)	-9	-4	·	-6	-5	·
CCC(=O)Nc1nc2ccc(S(C)(=O)=O)cc2s1	-4	9	1	0	-1	·
COc1cccc(NC(=S)N/N=C2\CC3CCC2(C)C3(C)C)c1 (stereo not given)	-2	10	-17	0	1	·
c1cc2c(cc1-c1csc(NNC3=NCCCCC3)n1)OCCO2	-8	9	·	15	75*	24*
Cc1ccc2oc(=O)c3cc(C(=O)NCCCN4C(C)CCCC4C)sc3c2c1 (stereo not given)	7	0	-13	-4	0	·
CCCS(=O)(=O)N1CCCC(C(=O)NCCCN(C)Cc2ccccc2)C1 (stereo not given)	-9	4	6	-7	-5	·
NC(=O)c1sc2nc(N3CCOCC3)c3c(c2c1N)CCCC3	-4	2	-5	6	26*	16
Nc1cccc2nsnc12	10	7	5	2	7	·
COc1cc(C(=O)NCc2nnc(SCC(=O)NCc3ccco3)o2)cc(OC)c1OC	-3	7	-33	1	-1	·
CCOC(=O)C1CCCN(C(=O)c2cc(-c3ccncc3)nc3ccccc23)C1 (stereo not given)	11	0	-1	-1	0	·
COc1cc(C(=O)N2CCN(S(=O)(=O)c3cccc(F)c3)CC2)ccc1OCC(=O)N1CCOCC1	6	4	1	-6	3	·
COc1ccc(S[C@]2(C(=O)N3CCN(C(C)=O)CC3)CC(=O)N(S(=O)(=O)c3ccc(F)cc3)[C@@H]2c2ccc(OC)cc2)cc1	·	9	·	11	43*	37*
COc1ccc(-c2csc(=Nc3ccccc3)n2CCO)cc1	-8	5	3	-5	59*	-6
